# Screens as filed in PubChem.
# Ecoli rRNA inh = selective bacterial rRNA inhibition in E. coli; E. coli WT GFP vs humanized-ribosome RFP mutants, fluorescence, 24 h; stronger effect = lower value; DMSO median 0, no signal -100; GFP signal change (wild-type ribosome), % (no concentration beside the values); 1.6% of 350,000 active;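 active = significant combined selectivity score with lowered wild-type GFP, culture density cut under 30%, mutant RFP and density less affected; inactive = any of these conditions unmet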
# RAD52 anneal inh = blocks human RAD52 DNA annealing | P43351 | inhibition, % at 18.7 µM | recombinant RAD52 DNA annealing, FRET fluorescence | 0.46% of 360,000 active;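 active = every replicate showing at least 50% inhibition; inconclusive = mean inhibition at least 50% but not in every replicate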
# Target sequence (P43351 whole entry, looked up): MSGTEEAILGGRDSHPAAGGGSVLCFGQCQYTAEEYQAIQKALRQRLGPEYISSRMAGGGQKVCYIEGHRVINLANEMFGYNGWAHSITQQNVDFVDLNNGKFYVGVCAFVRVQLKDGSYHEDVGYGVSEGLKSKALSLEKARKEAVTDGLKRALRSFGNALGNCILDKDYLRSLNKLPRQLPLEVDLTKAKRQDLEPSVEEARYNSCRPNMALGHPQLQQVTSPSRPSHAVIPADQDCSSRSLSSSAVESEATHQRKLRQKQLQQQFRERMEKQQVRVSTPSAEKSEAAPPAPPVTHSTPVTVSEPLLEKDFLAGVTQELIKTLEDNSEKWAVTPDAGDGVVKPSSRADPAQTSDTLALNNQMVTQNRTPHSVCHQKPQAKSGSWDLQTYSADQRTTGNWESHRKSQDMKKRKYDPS
# PglD DTNB = blocks C. jejuni PglD acetyltransferase activity; purified PglD enzyme, DTNB colorimetric CoA detection; AID 602405; 0.098% of 360,000 active; inhibition, % at 12.5 µM; in the data active = inhibition above about 16%, passing the limit was not always enough; inconclusive = no clear call, values can overlap the other calls
# Cneo AK release = Cryptococcus neoformans lysis via adenylate kinase release | C. neoformans lysis, adenylate kinase release luminescence, 4 h; normalised: neutral wells 0, clomiphene wells 100 | lysis activity, % at 15 µM | 0.2% of 360,000 active;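 active = mean lysis activity across replicates of at least 80%, whatever share of replicates individually reach that level; inactive = mean lysis activity below 80%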
#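 read-out = cell lysis signal | test system = log-phase Cryptococcus neoformans yeast cells | input = cells at 5 × 10^6 per mL | medium = fresh YPD growth medium | signal = luminescent adenylate kinase detection reagent | timing = 4 h at 37 °C static, read 1 h later | dosing = single dose | controls = Clomiphene as positive lysis control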
# RAD54 inh = inhibitors of human RAD54 branch migration | 0.14% of 360,000 active | inhibition, % at 10.4 µM | Q92698 | RAD54 Holliday junction branch migration, FAM/BHQ fluorescence;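 active = mean normalized replicate activity at least 40 and at least half of replicates scoring 40 or more; inconclusive = only one of the two criteria met; inactive = mean below 40 and under half of replicates reaching 40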;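 also: inhibitors cause a drop in the FAM fluorescence signal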
# DNA binding = binds DNA, flagging false Rad54 inhibitor hits. shares compounds with RAD54 inh. Acridine orange-DNA displacement, fluorescence polarization, 20 min. AC50, µM (series often up to 35 µM). 8% of 460 active;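 active = signal drop giving an AC50 within twice the top valid tested concentration of each sample, actives reach about 35 µM in these data; inactive = activity opposite to expected, plus the rest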;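 also: polarization loss reports compound binding to salmon sperm DNA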
# Numbers stand for hits; – = inactive; ? = inconclusive; · = no result given. Most compounds without a hit are left out; they make up all but 1.9% or so of the library.
SMILES,Ecoli rRNA inh,RAD52 anneal inh,PglD DTNB,Cneo AK release,RAD54 inh,DNA binding
C[C@H](CO)N1C[C@H](C)[C@H](CN(C)C(=O)Nc2cccc(Oc3ccccn3)c2)OCc2cn(nn2)CCCC1=O,–,·,·,·,·,·
CCOC(=O)c1c(NC(=O)c2ccc(S(=O)(=O)N3CCOCC3)cc2)sc2c1CCN(C(C)C)C2,–,–,–,–,79,–
CC(N)c1csc(Nc2nncc3ccccc23)n1 (stereo not given),–,–,–,–,70,–
NS(=O)(=O)c1ccc(Nc2nc(-c3ccc4ccccc4c3)cs2)cc1,·,·,–,–,–,·
CCS(=O)(=O)N1CCCCN2[C@H](CO)[C@@H](c3ccc(-c4ccc(C#N)cc4)cc3)[C@@H]2C1,–,–,–,88,–,·
CCOC(=O)c1cnc2c(C)cccc2c1NCCCN1CCOCC1,–,–,–,–,95,–
CCOC(=O)c1cc(OC(=O)c2ccccc2)n(-c2ccccc2)n1,·,·,–,–,–,·
COc1ccc(S(=O)(=O)N(C)C[C@@H]2OCCCC[C@@H](C)Oc3ccc(NS(=O)(=O)c4cn(C)cn4)cc3C(=O)N([C@H](C)CO)C[C@H]2C)cc1,–,–,–,–,–,·
CCN(CC)CCNc1ccc(CO)c2oc3ccccc3c(=O)c12,–,–,–,–,80,–
CN(C)CCNc1c2c(nc3ccccc13)CCC2,–,–,–,–,–,·
CN1C(=O)/C(=C/c2cccc(Cl)c2)Sc2ccc(C(=O)N3CCCC3)cc21,-35,–,·,·,·,·
COc1cc2[nH]c3c(=O)n(CCN4CCCCC4)cnc3c2cc1OC,·,·,–,–,55,–
CN1C(=O)c2cc(NC(=O)c3cnccn3)ccc2OC[C@@H]2O[C@@H](CC(=O)N[C@@H]3CCN(Cc4ccccc4)C3)CC[C@H]21,–,–,–,–,–,·
CCOc1cccc2sc(N(CCCN(C)C)C(=O)Cc3ccccc3)nc12,–,–,–,–,–,·
CCN1CCc2c(sc(NC(=O)c3ccc(S(=O)(=O)N4CCOCC4)cc3)c2C(=O)OC)C1,·,·,–,–,80,–
CCOC(=O)c1cc(OC(=O)c2cccs2)n(-c2ccccc2)n1,-17.7,–,–,–,–,·
COc1cc2ccccc2cc1C(=O)Nc1sc2c(c1C(N)=O)CCN(C(C)C)C2,·,–,–,–,81,–
CC(=O)Nc1ccc2c(c1)CC(=O)N(C)C[C@@H](C)[C@@H](CN(C)C(C)=O)O2,–,·,·,·,·,·
O=C(c1cc(=O)c2ccccc2o1)N1CCN(c2cccc(Cl)c2)CC1,-30.1,–,·,·,·,·
CCCNC(=O)N1CC2(C1)[C@@H](c1ccccc1)[C@H](CO)N2CC1CCOCC1,–,·,·,·,·,·
CCOC(=O)C(C)Sc1nnc2n1C(C)(C)Cc1ccccc1-2 (stereo not given),-22,–,–,–,–,·
CCNC(=O)Nc1ccc2c(c1)C(=O)N(C)[C@@H]1CC[C@@H](CC(=O)NCC3CCCCC3)O[C@H]1CO2,–,–,–,–,–,·
Cc1ccc(-c2csc3nc4c5ccccc5c(NCCCN(C)C)nn4c(=O)c23)cc1,–,97,–,–,53,–
COc1ccc(C)cc1NC(=O)CN1CCN(S(=O)(=O)c2ccc(C(C)C)cc2)CC1,·,·,–,–,–,·
O=c1c2ccccc2c(C=NC2CCS(=O)(=O)C2)c(O)n1-c1ccccc1 (stereo not given),·,·,–,–,–,·
SMILES,Ecoli rRNA inh,RAD52 anneal inh,PglD DTNB,Cneo AK release,RAD54 inh,DNA binding
COc1cc([N+](=O)[O-])ccc1NC(=S)NNC(=O)c1ccc2c(c1)OCO2,-17,–,–,–,–,·
C[C@H](CO)N1C[C@H](C)[C@H](CN(C)C(=O)Nc2ccccc2)Oc2ccc(NC(=O)C3CCCCC3)cc2C1=O,–,–,–,–,–,·
COc1ccccc1NC(=O)Cn1nnc2sc3c(c2c1=O)CC(C)(C)OC3,–,–,–,–,?,–
COc1cccc(S(=O)(=O)Nc2ccc3c(c2)C(=O)N(C)[C@@H]2CC[C@@H](CC(=O)O)O[C@@H]2CO3)c1,–,·,–,–,–,·
CC(=O)N1CCN(c2ccc(NCc3ccc(F)cc3)cc2)CC1,–,–,–,–,–,·
C[C@H](CO)N1C[C@H](C)[C@H](CN(C)S(=O)(=O)c2ccc(F)cc2)OCCCC[C@H](C)Oc2ccc(NC(=O)C3CCCCC3)cc2C1=O,–,–,–,–,–,·
O=c1c2ccccc2sc2c(CO)ccc(NCCN3CCCCC3)c12,·,–,·,·,·,·
O=C(O)c1cc([N+](=O)[O-])ccc1NCCc1ccccc1,-42,–,·,·,·,·
